# Results reported in article PMC5221799 (International Journal of Nanomedicine, 2016).
# Like-named read-outs stand apart in the source and are kept apart here.
# What was measured:
# [1] = tested on: MCF7/ADR xenografts; assay: In vivo antitumor efficacy in MCF7/ADR xenografts; design: species or system BALB/c nude mice; conditions: tail vein every 3 days five times, n=6
# [2] = tested on: MCF7/ADR (Dox-resistant) cells; assay: CCK-8 cytotoxicity assay in MCF7/ADR cells; format: cell-based, human; conditions: for IC50: read-out: IC50 of Dox or equivalent NLS-Dox, MCF7/ADR cells, CCK-8, mean ± SD (n=5)
# Summary of the method: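 CCK-8 assay in MCF7 and MCF7/ADR cells (Dox withdrawn from resistant line 1 week prior). Cells seeded at 0.5×10^4/well, grown overnight, then exposed to a concentration range for 48 or 96 h. CCK-8 was added for 1 h at 37°C and A450 read. Viability = (Asample−Ablank)/(Anon-treated−Ablank)×100%. n=5.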
# [3] = tested on: MCF7/ADR cells; assay: Annexin V-FITC/propidium iodide apoptosis assay by flow cytometry; format: cell-based, human; conditions: 48 hours of incubation, Dox 20 μM
# Summary of the method: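 MCF7/ADR cells (DMEM, 10% FBS; resistance kept with 1 μg/mL Dox, withdrawn 1 week before use) seeded at 10^5 cells/well and left 24 h. Treated with free Dox or nanoparticles (Dox 20 μM and/or anti-miR21 213.3 nM) for 48 h. Cells were washed, trypsinised, and stained with annexin V–FITC/PI for 15 min at room temperature in the dark, then analysed by flow cytometry. Untreated cells served as blanks; three repeats.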
structure (smiles),measurement,setting,value
"COc1cccc2c1C(=O)c1c(O)c3c(c(O)c1C2=O)C[C@@](O)(C(=O)CO)C[C@@H]3O[C@H]1C[C@H](N)[C@H](O)[C@H](C)O1 [Free Dox, doxorubicin]",effect on growth of MCF7/ADR xenografts,[1]; free Dox 7.6 mg/kg,slight inhibitory effect
same,body weight change of tumor-bearing mice,[1]; measured for 3 weeks,significant weight loss
same,IC50 in MCF7/ADR cells relative to parent MCF7 cells,[2]; 48 hours incubation,over 20 fold
same,IC50,[2]; 48 hours,49.4 ± 2.58 µM
same,IC50,[2]; 96 hours,30 ± 1.46 µM
same,apoptotic cells,[3],10.75%
